Values after ≈ are worked out from the molar mass of the structure shown.
Key:
[1] = test system: Mycobacterium tuberculosis; assay: Antimycobacterial activity against Mycobacterium tuberculosis H37Rv after 7 days by resazurin based microdilution assay; assay type: functional; settings: 168 h
Outline: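 M. tuberculosis H37Rv in resazurin microtitre assay (REMA) with two-fold serial dilutions of compound; isoniazid as reference drug. MIC taken as lowest concentration giving complete inhibition, read visually by colour change (blue stays blue without growth, turns pink with growth).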

[2] = Cytotoxicity against african green monkey Vero C1008 cells after 72 hrs by MTT assay; assay type: cell-based; settings: chlorocebus sabaeus
Outline: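 Mammalian VERO C1008 cells were exposed to the compounds in microtitre plates, viability was read by MTT assay, and CC50 values were determined.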

Row | SMILES | MIC [1] [µM] | CC50 at 72 h [2] [µM]
1 | O=C(/C=C/c1ccccc1)Nc1nnc(-c2ccccc2)[nH]1 | 86.2 (≈ 25 µg/mL) | 1570
2 | O=C(/C=C/c1ccc(Cl)cc1)Nc1nnc(-c2ccccc2)[nH]1 | 92.6 (≈ 30.1 µg/mL) | 1620
3 | COc1ccc(/C=C/C(=O)Nc2nnc(-c3ccccc3)[nH]2)cc1 | 39.1 (≈ 12.5 µg/mL) | 1280
4 | Cc1ccc(/C=C/C(=O)Nc2nnc(-c3ccccc3)[nH]2)cc1 | 82.2 (≈ 25 µg/mL) | 1760
5 | O=C(/C=C/c1ccc(O)cc1)Nc1nnc(-c2ccccc2)[nH]1 | 40.8 (≈ 12.5 µg/mL) | 1850
6 | Nc1ccc(/C=C/C(=O)Nc2nnc(-c3ccccc3)[nH]2)cc1 | 20.5 (≈ 6.26 µg/mL) | 1910
7 | O=C(/C=C/c1ccc2c(c1)COC2)Nc1nnc(-c2ccccc2)[nH]1 | 18.8 (≈ 6.25 µg/mL) | 1820
8 | COc1ccc(/C=C/C(=O)Nc2nnc(-c3ccccc3)[nH]2)cc1OC | 4.6 (≈ 1.61 µg/mL) | 1210
9 | O=C(/C=C/c1cccc(Cl)c1)Nc1nnc(-c2ccccc2)[nH]1 | 38.6 (≈ 12.5 µg/mL) | 1470
10 | O=C(/C=C/c1cccc([N+](=O)[O-])c1)Nc1nnc(-c2ccccc2)[nH]1 | 9.7 (≈ 3.25 µg/mL) | 1990
11 | O=C(/C=C/c1ccco1)Nc1nnc(-c2ccccc2)[nH]1 | 11.6 (≈ 3.25 µg/mL) | 2180
12 | O=C(/C=C/c1ccc([N+](=O)[O-])s1)Nc1nnc(-c2ccccc2)[nH]1 | 4.8 (≈ 1.64 µg/mL) | 1670
13 | C=C(C)COc1ccc(/C=C/C(=O)Nc2nnc(-c3ccccc3)[nH]2)cc1 | 9 (≈ 3.24 µg/mL) | 1420
14 | O=C(/C=C/c1ccc(OC(F)(F)F)cc1)Nc1nnc(-c2ccccc2)[nH]1 | 8.6 (≈ 3.22 µg/mL) | 1560
15 | NNC(=O)c1ccncc1 [ISONIAZID] | 1.8 (≈ 0.247 µg/mL) | 1460

From ChEMBL document CHEMBL1914372, “Synthesis and preliminary biological evaluation of novel N-(3-aryl-1,2,4-triazol-5-yl) cinnamamide derivatives as potential antimycobacterial agents: an operational Topliss Tree approach” (Bioorg Med Chem Lett, 2011)
